Results taken from paper PMC9064382 (RSC Advances, 2019).

Columns and labels:
[1] = target: T1, hOCT1 (Homo sapiens, UniProt O15245); experiment: Uptake of aconitum alkaloids in hOCT1-transfected cells vs mock; type: in vitro ADME; details: 10 μm, 5 min
T1 sequence (O15245 1-554): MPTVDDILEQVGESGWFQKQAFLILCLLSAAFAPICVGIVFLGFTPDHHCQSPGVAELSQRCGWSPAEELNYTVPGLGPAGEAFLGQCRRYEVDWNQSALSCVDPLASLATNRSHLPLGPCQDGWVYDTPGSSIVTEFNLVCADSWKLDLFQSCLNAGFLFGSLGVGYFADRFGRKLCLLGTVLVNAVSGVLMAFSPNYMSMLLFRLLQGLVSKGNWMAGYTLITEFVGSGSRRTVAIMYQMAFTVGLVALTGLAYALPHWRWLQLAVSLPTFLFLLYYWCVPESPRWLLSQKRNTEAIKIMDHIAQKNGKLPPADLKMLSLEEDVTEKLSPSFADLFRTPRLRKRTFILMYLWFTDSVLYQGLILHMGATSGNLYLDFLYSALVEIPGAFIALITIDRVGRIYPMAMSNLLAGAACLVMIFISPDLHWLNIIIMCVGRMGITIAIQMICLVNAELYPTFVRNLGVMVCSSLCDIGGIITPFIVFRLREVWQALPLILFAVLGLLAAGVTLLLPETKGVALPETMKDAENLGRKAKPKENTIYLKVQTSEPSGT

[2] = target: T2, hOAT3 (Homo sapiens, UniProt Q8TCC7); experiment: Inhibition of 3H-ES uptake in hOAT3-transfected cells by liquorice ingredients; type: in vitro ADME
T2 sequence (Q8TCC7 1-542): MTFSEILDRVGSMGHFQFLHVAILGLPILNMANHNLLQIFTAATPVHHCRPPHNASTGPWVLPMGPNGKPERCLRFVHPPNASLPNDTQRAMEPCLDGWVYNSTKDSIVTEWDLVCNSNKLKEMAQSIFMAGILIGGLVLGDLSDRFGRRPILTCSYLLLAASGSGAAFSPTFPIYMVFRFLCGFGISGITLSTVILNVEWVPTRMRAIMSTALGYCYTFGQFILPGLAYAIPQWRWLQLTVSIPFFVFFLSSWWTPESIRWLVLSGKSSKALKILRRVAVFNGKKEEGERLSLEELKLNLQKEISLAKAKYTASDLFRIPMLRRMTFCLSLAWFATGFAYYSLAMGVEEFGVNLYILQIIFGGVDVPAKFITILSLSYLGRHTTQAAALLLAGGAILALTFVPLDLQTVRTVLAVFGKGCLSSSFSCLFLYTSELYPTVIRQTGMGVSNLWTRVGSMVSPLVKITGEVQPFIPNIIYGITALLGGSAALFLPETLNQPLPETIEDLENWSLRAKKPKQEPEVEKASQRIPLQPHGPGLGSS
In short: (§1)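 Transfected and mock cells were incubated 2 min at 37 °C with 200 nmol L−1 3H-ES plus test compound. The screen used a single 100 μmol L−1 concentration with reference inhibitors as positive controls, giving an inhibition rate (n = 3, mean ± sd). […] DMSO was <0.2%. Cells were stopped with cold DPBS, rinsed three times, lysed in 0.1 mol L−1 NaOH and counted by scintillation (dpm).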

[3] = target: T3, hOCT2 (Homo sapiens, UniProt O15244); experiment: Inhibition of 14C-TEA uptake in hOCT2-transfected cells by liquorice ingredients; type: in vitro ADME; details: for inhibitory rate on hOCT2: 100 μm, 5 μmol L^−1 14C-TEA, 5 min
T3 sequence (O15244 1-555): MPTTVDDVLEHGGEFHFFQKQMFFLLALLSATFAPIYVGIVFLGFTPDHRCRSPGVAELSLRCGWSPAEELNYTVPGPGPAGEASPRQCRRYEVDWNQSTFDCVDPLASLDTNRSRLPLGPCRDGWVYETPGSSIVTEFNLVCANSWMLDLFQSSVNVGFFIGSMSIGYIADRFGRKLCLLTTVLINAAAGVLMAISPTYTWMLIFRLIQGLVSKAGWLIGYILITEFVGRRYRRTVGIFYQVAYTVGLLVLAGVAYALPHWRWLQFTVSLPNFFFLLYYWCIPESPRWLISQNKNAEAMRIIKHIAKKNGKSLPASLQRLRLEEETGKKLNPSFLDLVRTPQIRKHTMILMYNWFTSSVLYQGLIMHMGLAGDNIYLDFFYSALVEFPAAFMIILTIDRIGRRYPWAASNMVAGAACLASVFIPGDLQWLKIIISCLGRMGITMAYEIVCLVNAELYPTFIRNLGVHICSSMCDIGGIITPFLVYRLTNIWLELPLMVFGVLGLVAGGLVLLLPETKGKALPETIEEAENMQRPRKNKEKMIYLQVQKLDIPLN

[4] = target: T4, hOATP2B1 (Homo sapiens, UniProt O94956); type: in vitro ADME; details: for inhibition of hOATP2B1: screening at 100 μm
T4 sequence (O94956 1-709): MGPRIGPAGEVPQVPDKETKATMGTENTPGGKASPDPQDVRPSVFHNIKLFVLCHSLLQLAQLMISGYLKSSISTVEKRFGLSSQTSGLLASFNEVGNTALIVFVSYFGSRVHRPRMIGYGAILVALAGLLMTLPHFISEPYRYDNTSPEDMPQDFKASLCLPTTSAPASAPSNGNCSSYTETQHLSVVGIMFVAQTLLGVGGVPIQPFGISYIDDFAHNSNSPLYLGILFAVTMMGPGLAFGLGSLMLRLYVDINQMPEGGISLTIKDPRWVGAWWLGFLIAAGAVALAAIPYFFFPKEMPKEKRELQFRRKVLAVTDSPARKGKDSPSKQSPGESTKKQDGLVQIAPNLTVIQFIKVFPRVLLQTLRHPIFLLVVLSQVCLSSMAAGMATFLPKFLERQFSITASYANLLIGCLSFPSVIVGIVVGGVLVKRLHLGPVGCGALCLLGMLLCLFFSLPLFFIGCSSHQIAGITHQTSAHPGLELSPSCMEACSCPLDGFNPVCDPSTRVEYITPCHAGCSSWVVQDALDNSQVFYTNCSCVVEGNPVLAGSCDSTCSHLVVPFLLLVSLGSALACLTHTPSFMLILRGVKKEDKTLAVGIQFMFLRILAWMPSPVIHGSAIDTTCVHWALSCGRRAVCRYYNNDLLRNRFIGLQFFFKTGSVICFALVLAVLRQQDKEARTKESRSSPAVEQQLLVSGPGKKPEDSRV
In short: as §1

[5] = target: T5, hOATP1B1 (Homo sapiens, UniProt Q9Y6L6); type: in vitro ADME; details: screening at 100 μm
T5 sequence (Q9Y6L6 1-691): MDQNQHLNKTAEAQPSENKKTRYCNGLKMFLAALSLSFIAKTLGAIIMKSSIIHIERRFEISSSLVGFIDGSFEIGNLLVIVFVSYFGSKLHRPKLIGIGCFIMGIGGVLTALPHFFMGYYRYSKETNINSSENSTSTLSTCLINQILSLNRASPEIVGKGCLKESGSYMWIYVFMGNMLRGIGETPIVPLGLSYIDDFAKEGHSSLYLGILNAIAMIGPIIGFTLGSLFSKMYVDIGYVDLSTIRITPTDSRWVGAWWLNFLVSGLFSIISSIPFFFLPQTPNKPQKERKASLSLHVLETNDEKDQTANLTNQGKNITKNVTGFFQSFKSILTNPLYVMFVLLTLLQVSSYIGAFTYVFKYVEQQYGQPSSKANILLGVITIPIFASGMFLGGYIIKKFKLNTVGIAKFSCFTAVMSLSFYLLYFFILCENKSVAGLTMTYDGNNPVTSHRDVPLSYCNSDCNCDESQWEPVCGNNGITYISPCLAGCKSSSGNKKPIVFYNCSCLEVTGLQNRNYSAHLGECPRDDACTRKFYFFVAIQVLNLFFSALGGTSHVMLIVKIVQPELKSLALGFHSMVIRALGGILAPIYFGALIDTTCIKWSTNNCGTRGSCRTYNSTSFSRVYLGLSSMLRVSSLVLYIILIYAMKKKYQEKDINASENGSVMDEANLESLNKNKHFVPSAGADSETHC

[6] = target: T6, hOATP1B3 (Homo sapiens, UniProt Q9NPD5); type: in vitro ADME; details: screening at 100 μm
T6 sequence (Q9NPD5 1-702): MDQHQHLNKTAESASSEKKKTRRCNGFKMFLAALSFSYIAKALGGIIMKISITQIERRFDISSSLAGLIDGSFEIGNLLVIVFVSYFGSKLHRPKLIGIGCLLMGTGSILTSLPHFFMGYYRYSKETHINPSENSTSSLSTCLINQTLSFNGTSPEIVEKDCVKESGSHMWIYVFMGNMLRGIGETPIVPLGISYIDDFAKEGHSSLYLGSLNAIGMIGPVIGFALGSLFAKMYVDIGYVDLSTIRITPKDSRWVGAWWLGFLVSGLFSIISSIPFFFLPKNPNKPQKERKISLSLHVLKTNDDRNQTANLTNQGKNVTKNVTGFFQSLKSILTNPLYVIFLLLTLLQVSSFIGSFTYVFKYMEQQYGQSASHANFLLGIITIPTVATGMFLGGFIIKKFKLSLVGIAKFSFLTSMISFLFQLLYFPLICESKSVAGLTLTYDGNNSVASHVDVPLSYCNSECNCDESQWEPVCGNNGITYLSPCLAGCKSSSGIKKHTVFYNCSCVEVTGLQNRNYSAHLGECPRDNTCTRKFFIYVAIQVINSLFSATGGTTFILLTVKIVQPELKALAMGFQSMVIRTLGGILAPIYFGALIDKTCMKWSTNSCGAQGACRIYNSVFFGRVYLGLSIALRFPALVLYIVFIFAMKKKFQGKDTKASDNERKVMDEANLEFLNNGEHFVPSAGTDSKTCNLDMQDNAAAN

[7] = target: T5, hOATP1B1; experiment: Uptake of aconitum alkaloids in hOATP1B1-transfected HEK293 cells vs mock; type: in vitro ADME; details: 10 μm, 2 min
In short: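 HEK293-hOATP1B1 and mock cells were grown in DMEM with 10% FBS, seeded at 2 × 10^5/well and cultured 48 h. They were rinsed, preincubated 10 min at 37 °C in DPBS pH 7.4, then exposed to the alkaloid for 2 min at 37 °C. After three ice-cold DPBS rinses and methanol lysis, supernatants were measured by UPLC-MS/MS (positive MRM, sinomenine internal standard). Results were normalised to BCA protein; n = 3, t-test versus mock.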

[8] = target: T6, hOATP1B3; experiment: Uptake of aconitum alkaloids in hOATP1B3-transfected HEK293 cells vs mock; type: in vitro ADME; details: 10 μm, 2 min, HEK293-hOATP1B3 vs mock
[9] = type: in vivo, Sprague-Dawley (SD) rats; details: pretreatment with the named substance, rats

## CCN1C[C@]2(COC)[C@H](O)C[C@H](OC)[C@@]34[C@@H]5C[C@@]6(O)[C@H](OC(=O)c7ccccc7)[C@@H]5[C@@](O)([C@@H]([C@H](OC)[C@H]23)[C@@H]14)[C@@H](O)[C@@H]6OC [benzoylaconitine]
[1]
  concentration in HEK293–hOCT1, fold higher than control: ~2.3 fold

## COC[C@@]12CC[C@H](OC)[C@]34C([C@H]([C@H](OC)[C@H]13)[C@]1(O)[C@H]3[C@@H](OC(=O)c5ccccc5)[C@](O)(C[C@H]34)[C@@H](OC)[C@@H]1O)N(C)C2 [benzoylhypaconitine]
[1]
  concentration in HEK293–hOCT1, fold higher than control: ~3.7 fold

## COC[C@]12CN(C)C3[C@@H]4[C@H](OC)[C@H]1[C@@]3([C@@H](OC)C[C@H]2O)[C@@H]1C[C@@]2(O)[C@H](OC(=O)c3ccccc3)[C@@H]1[C@]4(O)[C@@H](O)[C@@H]2OC [benzoylmesaconitine]
[1]
  concentration in HEK293–hOCT1, fold higher than control: ~2.2 fold

## CC1(C)[C@@H](O)CC[C@]2(C)[C@H]3C(=O)C=C4[C@@H]5C[C@@](C)(C(=O)O)CC[C@]5(C)CC[C@@]4(C)[C@]3(C)CC[C@@H]12 [glycyrrhetinic acid]
[2]
  IC50: 1.83 µM
[3]
  IC50: 7.41 µM
  inhibitory rate on hOCT2: 80.17%
[4]
  IC50: 1.07 µM
  inhibition of hOATP2B1: strong inhibitors

## COC[C@@]12CC[C@H](OC)[C@]34C(C([C@H](OC)[C@H]13)[C@]1(OC(C)=O)[C@H]3[C@@H](OC(=O)c5ccccc5)[C@](O)(C[C@H]34)[C@@H](OC)[C@@H]1O)N(C)C2 [hypaconitine]
[1]
  concentration in HEK293–hOCT1, fold higher than control: ~3.3 fold

## O=C(/C=C/c1ccc(O)cc1)c1ccc(O)cc1O [isoliquiritigenin]
[2]
  IC50: 2.18 µM
[3]
  IC50: 31.4 µM

## O=C(/C=C/c1ccc(O[C@@H]2O[C@H](CO)[C@@H](O)[C@H](O)[C@H]2O)cc1)c1ccc(O)cc1O [isoliquiritin]
[5]
  inhibition of hOATP1B1: strong inhibitors
[3]
  inhibitory rate on hOCT2: 71.9%
[4]
  inhibition of hOATP2B1: strong inhibitors
[6]
  inhibition of hOATP1B3: strong inhibitors

## COC[C@]12CN(C)[C@@H]3[C@@H]4[C@H](OC)[C@H]1[C@@]3([C@@H](OC)C[C@H]2O)[C@@H]1C[C@@]2(O)[C@H](OC(=O)c3ccccc3)[C@@H]1[C@]4(OC(C)=O)[C@@H](O)[C@@H]2OC [mesaconitine]
[1]
  concentration in HEK293–hOCT1, fold higher than control: roughly 1.9 fold
[7]
  concentration in hOATP1B1-transfected cells, fold of HEK293 mock cells: approximately 2.7 fold
[8]
  concentration in hOATP1B3-transfected cells, fold of HEK293 mock cells: ~3.4 fold

## C=C[C@H]1C[N@@]2CC[C@H]1C[C@@H]2[C@@H](O)c1ccnc2ccc(OC)cc12 [quinidine, reference compound]
[9]
  Tmax of aconitine in the liver: postponed
